The target of data set [1] is Acyl-CoA (8-3)-desaturase (Rattus norvegicus) (UniProt Q920R3). Kind of data set: Displacement of [3H]T-3364366 from D5D in Sprague-Dawley rat liver microsomes at high concentrations after 150 mins by liquid scintillation counting. Summed up: (§1)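 Filter binding with [³H]T-3364366 as probe on rat liver microsomes, incubated 150 min. Specific binding is total minus nonspecific. In displacement runs, DMSO serves as 100% and 10 μM nonlabeled T-3364366 as 0%. Mean ± SEM, n = 3; apparent Kd reported with 95% CI.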
Chain of Acyl-CoA (8-3)-desaturase (Rattus norvegicus) (Q920R3 whole entry, looked up): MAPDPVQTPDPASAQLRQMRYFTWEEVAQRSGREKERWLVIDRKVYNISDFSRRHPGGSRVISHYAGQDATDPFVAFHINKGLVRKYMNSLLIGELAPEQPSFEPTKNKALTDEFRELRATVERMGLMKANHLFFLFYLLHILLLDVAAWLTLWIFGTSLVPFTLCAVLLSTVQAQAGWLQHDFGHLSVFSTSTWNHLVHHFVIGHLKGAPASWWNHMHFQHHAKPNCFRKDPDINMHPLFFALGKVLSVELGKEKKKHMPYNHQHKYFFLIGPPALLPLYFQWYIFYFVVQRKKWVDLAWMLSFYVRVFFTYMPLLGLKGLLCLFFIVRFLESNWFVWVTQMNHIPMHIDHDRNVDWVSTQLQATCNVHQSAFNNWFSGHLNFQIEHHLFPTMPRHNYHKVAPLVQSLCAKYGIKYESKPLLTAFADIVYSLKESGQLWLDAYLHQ
In general terms: In a radioligand displacement assay an active substance lowers the binding of a labelled ligand.

Data set [2] has as its target T1, Acyl-CoA (8-3)-desaturase (Homo sapiens, UniProt O60427). Kind of data set: Binding affinity to recombinant wild type D5D (unknown origin) expressed in baculovirus at 5 to 25 nM after 150 mins by liquid scintillation counting.
Target sequence in this assay (O60427 whole entry, looked up): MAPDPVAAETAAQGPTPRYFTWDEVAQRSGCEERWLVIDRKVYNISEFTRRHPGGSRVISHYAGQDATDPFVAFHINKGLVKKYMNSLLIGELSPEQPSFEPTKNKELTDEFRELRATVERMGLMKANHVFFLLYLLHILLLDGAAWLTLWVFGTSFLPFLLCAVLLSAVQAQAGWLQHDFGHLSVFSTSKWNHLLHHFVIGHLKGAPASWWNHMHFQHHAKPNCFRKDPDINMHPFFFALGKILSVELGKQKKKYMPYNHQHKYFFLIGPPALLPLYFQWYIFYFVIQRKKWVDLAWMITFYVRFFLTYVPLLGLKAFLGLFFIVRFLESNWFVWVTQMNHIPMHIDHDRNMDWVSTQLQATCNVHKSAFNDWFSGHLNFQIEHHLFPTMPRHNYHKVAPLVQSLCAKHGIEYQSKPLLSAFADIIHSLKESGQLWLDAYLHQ
Data set [3] has as its target T1, Acyl-CoA (8-3)-desaturase. In words: Inhibition of D5D in human HepG2 cells using [14C]DGLA as substrate assessed as suppression of [14C]AA production at 10 uM preincubated for 3 hrs followed by compound washout and addition of substrate measured after 4 hrs by liquid scintillation counting. It counts as cell-based. In outline:
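HepG2 cells treated with compound for 3 h, then washed three times. Cells pulsed with [¹⁴C]DGLA and incubated a further 4 h. [¹⁴C]AA production normalized: DMSO as 100%, 10 μM T-3364366 without washout as 0%. Mean ± SEM, n = 4.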
Target sequence in this assay (O60427 whole entry, looked up): as above

The target of data set [4] is Acyl-CoA (8-3)-desaturase (Rattus norvegicus) (UniProt Q920R3). In words: Binding affinity to D5D in Sprague-Dawley rat liver microsomes at 1.2 to 20 nM measured up to 2.5 hrs by liquid scintillation counting. As to conditions: TDE = time-dependent effect. Summed up:
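Time course: various [³H]T-3364366 concentrations incubated with microsomal D5D. Specific binding determined at several time points up to 2.5 h.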
(Liver microsomes are vesicles of endoplasmic reticulum, rich in cytochrome P450 enzymes.)

Data set [5] is described as follows: AUC(0 to 8 hrs) in mouse at 0.10 mg/kg, iv administered in cassette mode. Type of data set: ADME, organism-based. Further details: dose 0.1 mg/kg, route intravenous. As to conditions: in vivo, 0.1 mg/kg. Summed up: (§2)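 Mouse cassette dosing, n = 3 per group. Given iv at 0.10 mg/kg or orally. Plasma AUC taken over 0–8 h. Total clearance, Vdss and MRT derived from the iv arm. Bioavailability F computed as a percentage.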

Another data set addresses T2, Acyl-CoA desaturase 1 (Rattus norvegicus, UniProt P07308).
T2 sequence (P07308 whole entry): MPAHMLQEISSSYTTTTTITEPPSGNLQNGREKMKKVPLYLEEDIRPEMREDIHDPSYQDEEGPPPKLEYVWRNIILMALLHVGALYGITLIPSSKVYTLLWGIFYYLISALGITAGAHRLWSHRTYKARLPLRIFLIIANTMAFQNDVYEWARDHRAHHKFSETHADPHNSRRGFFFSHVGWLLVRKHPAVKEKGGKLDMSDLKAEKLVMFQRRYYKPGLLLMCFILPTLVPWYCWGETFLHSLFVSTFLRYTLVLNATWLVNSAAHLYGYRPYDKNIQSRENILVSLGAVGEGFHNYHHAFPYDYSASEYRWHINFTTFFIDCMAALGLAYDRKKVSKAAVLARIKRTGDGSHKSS
In words: Inhibition of SCD in Sprague-Dawley rat liver microsomes using [14C]stearoyl-CoA as substrate preincubated for 5 mins measured after 30 mins.

The nature of data set [6]: AUC(0 to 8 hrs) in mouse at 1 mg/kg, po administered in cassette mode. More on the design: dose 1 mg/kg, route oral. Type of data set: ADME, organism-based. As to conditions: in vivo. In outline: as §2
Another data set deals with Acyl-CoA 6-desaturase (Rattus norvegicus, UniProt Q9Z122). Kind of data set: Inhibition of D6D in Sprague-Dawley rat liver microsomes using [14C]LA as substrate preincubated for 5 mins measured after 30 mins.
Chain of Acyl-CoA 6-desaturase (Q9Z122 whole entry): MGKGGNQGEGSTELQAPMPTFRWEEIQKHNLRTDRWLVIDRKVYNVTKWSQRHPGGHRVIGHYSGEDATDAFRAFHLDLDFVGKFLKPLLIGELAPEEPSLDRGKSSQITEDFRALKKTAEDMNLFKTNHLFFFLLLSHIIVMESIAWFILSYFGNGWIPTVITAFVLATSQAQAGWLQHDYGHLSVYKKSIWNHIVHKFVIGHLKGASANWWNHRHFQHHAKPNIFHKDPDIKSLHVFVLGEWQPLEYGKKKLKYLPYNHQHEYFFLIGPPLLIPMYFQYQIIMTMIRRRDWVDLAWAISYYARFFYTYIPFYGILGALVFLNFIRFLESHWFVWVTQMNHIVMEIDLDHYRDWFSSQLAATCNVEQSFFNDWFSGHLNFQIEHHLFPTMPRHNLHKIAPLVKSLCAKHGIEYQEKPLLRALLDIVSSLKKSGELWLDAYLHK
Data set [7] can be described thus: MRT in mouse at 1 mg/kg, po administered in cassette mode. Type of data set: ADME, organism-based. The settings on record: in vivo.
A short description of data set [8]: Total clearance in mouse at 0.10 mg/kg, iv administered in cassette mode. Type of data set: ADME, organism-based. As to conditions: in vivo, 0.1 mg/kg. Summed up:
as §2

Data set [9] is described as follows: Oral bioavailability in mouse at 1 mg/kg administered in cassette mode. It counts as ADME, organism-based. The settings on record: in vivo. Summed up: as §2
Data set [10] concerns the target T3, Acyl-CoA (8-3)-desaturase (Rattus norvegicus, UniProt Q920R3). In words: Binding affinity to D5D in Sprague-Dawley rat liver microsomes after 150 mins by liquid scintillation counting. As to conditions: read-out: Kd(app). Summed up:
as §1

For the next data set, the species on record is Homo sapiens. In words: Binding affinity to recombinant D6Db5 (1 to 100 residues)/D5Ddes (100 to 444 residues) domain swapped mutant (unknown origin) expressed in baculovirus at 5 to 25 nM after 150 mins by liquid scintillation counting.
Data set [11] deals with T1, Acyl-CoA (8-3)-desaturase. In words: Inhibition of D5D in human HepG2 cells using [14C]DGLA as substrate preincubated for 30 mins followed by substrate addition measured after 3 hrs. Type of data set: cell-based.
Target sequence in this assay (O60427 whole entry): as the sequence (O60427 whole entry, looked up) above
Data set [12] can be described thus: MRT in mouse at 0.10 mg/kg, iv administered in cassette mode. It counts as ADME, organism-based. As to conditions: in vivo, 0.1 mg/kg. Summed up: as §2
Data set [13] in a line: Volume of distribution in steady state in mouse at 0.10 mg/kg, iv administered in cassette mode. It counts as ADME, organism-based. The settings on record: in vivo, 0.1 mg/kg, read-out: Vdss. Summed up: as §2
Data set [14] addresses Acyl-CoA (8-3)-desaturase (Rattus norvegicus) (UniProt Q920R3). Kind of data set: Reversible binding affinity to D5D in Sprague-Dawley rat liver microsomes assessed as compound bound to protein at 6 nM preincubated for 150 mins followed by 2 fold dilution by 10 uM of T-3364366 measured after 21 hrs by liquid scintillation counting relative to control. In outline: (§3)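 Binary complex formed by preincubating [³H]T-3364366 (6.0 nM) with microsomal D5D for 150 min. Mixture then diluted 2-fold with excess nonlabeled T-3364366 (10 μM) to block rebinding. Residual specific binding followed over time to 21 h. Dissociation half-life fitted with 95% CI, without correcting for time-dependent loss of binding.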

Data set [15] has the same target. Kind of data set: Reversible binding affinity to D5D in Sprague-Dawley rat liver microsomes assessed as dissociation half life at 6 nM preincubated for 150 mins followed by 2 fold dilution by 10 uM of T-3364366 by liquid scintillation counting. In outline: as §3
In data set [16] the target is T3, Acyl-CoA (8-3)-desaturase. In words: Inhibition of D5D in rat RLN10 cells using [14C]DGLA as substrate preincubated for 30 mins followed by substrate addition measured after 3 hrs. Type of data set: cell-based.
Data set [17] has as its target T3, Acyl-CoA (8-3)-desaturase. In words: Inhibition of D5D in Sprague-Dawley rat liver microsomes using [14C]DGLA as substrate preincubated for 5 mins measured after 120 mins.
Data set [18] has as its target Acyl-CoA (8-3)-desaturase (Rattus norvegicus) (UniProt Q920R3). In words: Reversible binding affinity to D5D in Sprague-Dawley rat liver microsomes after 150 mins in presence of trichloroacetate by liquid scintillation counting.
The target is the same in data set [19]. Kind of data set: Displacement of [3H]T-3364366 from D5D in Sprague-Dawley rat liver microsomes after 150 mins by liquid scintillation counting. Summed up:
as §1

Data set [20] concerns the target T1, Acyl-CoA (8-3)-desaturase. Kind of data set: Ratio of inhibition of D5D in human HepG2 cells preincubated for 30 mins followed by [14C]DGLA substrate addition measured after 3 hrs to inhibition of D5D in human HepG2 cells assessed as inhibition of [14C]AA production preincubated for 3 hrs followed by compound washout and addition of [14C]DGLA substrate measured after 4 hrs. Type of data set: cell-based.
Target sequence in this assay (O60427 whole entry, looked up): as above

pIC50, pKd: −log10 of the molar value. Activity calls are given as the source filed them. No cut-off for these calls is given here.

T3 sequence (Q920R3 whole entry): as the sequence (Q920R3 whole entry, looked up) above

On to `N#CC(CCCN1CCN(/N=C/c2cccnc2)CC1)(c1ccccc1)c1ccccc1`, for which the inhibition entry in data set [1] was “Active”.
For the molecule `CC(=O)NCCSc1nc2cscc2c(=O)n1-c1ccc(OCC(F)(F)F)cc1`, the result (in data set [2]; in the data set listed under Homo sapiens; in data set [18]) was Active. In addition, in [3], the inhibition result is “Active”. Besides, the Activity result in data set [4] was “Tde”; in [14], below 10%. Also, the AUC(0-t) (commonly exposure summed from dosing to a finite time, without extrapolation to infinity) at 6 h is 65 ng·h/mL in [5] and 260 ng·h/mL in data set [6]. In addition, the pIC50 (commonly the IC50 on a negative log10 scale, so that one unit is a factor of ten) was below 5.00 at Acyl-CoA desaturase 1; 5.21 against Acyl-CoA 6-desaturase; 8.72 in data set [11]; 8.68 in data set [16]; 7.72 in data set [17]. For the same molecule, the mean residence time (MRT) – broadly, a mean duration of stay, worked out from the concentration-time curve – was found to be 1.8 h in data set [7] and 39 min in [12]. In addition, the clearance (usually the rate of elimination divided by the concentration) in data set [8] was 25 mL/min/kg. Moreover, the bioavailability (usually dose-corrected exposure relative to a reference, in per cent) in data set [9] amounted to 41%. Also, in data set [10], the negative-log Kd (pKd) – broadly, the Kd on a negative log10 scale, so that one unit is a factor of ten – was 8.57. Further, in [13], the Vd turned out to be 1.1 L/kg. Moreover, the T1/2 in [15] stood at 2 h.
As for `Nc1ccccc1C(=O)Nc1cccc(Cl)c1`, the negative-log IC50 (pIC50) against Acyl-CoA desaturase 1 is below 5.00; against Acyl-CoA 6-desaturase, below 5.00; in data set [11], 7.54; in [16], 7.59; in data set [17], 6.80. Moreover, the inhibition result in data set [19] was “Active”. Besides, the Ratio in data set [20] is 1000.
With `Cc1cn([C@H]2C[C@@H](O)[C@@H](COC(c3ccccc3)(c3ccccc3)c3ccccc3)O2)c(=O)[nH]c1=O`, in data set [19], the inhibition entry is “Active”.
With `COc1ccc(OC)c(NC(=O)Nc2cccc(F)c2)c1`, the inhibition result in data set [19] is “Active”.
Same read-out and setting: with `Cc1ccc2c(c1)Nc1cc(C)ccc1CC2` the entry was “Active”.

The values above are taken from ChEMBL document CHEMBL4431397, “T-3364366 Targets the Desaturase Domain of Delta-5 Desaturase with Nanomolar Potency and a Multihour Residence Time” (ACS Med Chem Lett, 2016).
